Structures are written as SMILES.

What is called IC50 is the concentration that gives 50% inhibition. A high value points to weaker potency in that assay. The term logP denotes a log measure of how a compound divides between an organic and an aqueous phase. Usually pKa stands for the negative logarithm of the acid dissociation constant. A high value points to a group that holds its proton tightly. What is called logD is lipophilicity at a set pH, counting ionised and neutral species. Low readings indicate lower lipophilicity, high ones higher lipophilicity.

The nature of series [1]: Solubility of the compound in water. The following applies: buffer. The class given is physicochemical.
The next series concerns KB. Nature of the series: Cytotoxicity against human KB cells after 72 hrs by SRB assay. The class given is functional, cell-based.
The subject of series [2] is Lewis lung carcinoma cell line. Briefly: Antineoplastic activity against mouse LLC cells xenografted in C57BL/6 mouse assessed as tumor growth inhibition at 30 mg/kg/day, ip administered on day 9 to day 12 of tumor implantation measured on day 23. The class given is functional. The following applies: route intraperitoneal, read-out: TGI. The procedure, abridged: (§1)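 Mice bore Lewis lung carcinoma (LLC) inoculated subcutaneously and received test agents intraperitoneally at 15–50 mg kg⁻¹ day⁻¹ from day 9 or day 10. A single 100 mg/kg cyclophosphamide dose was the cytostatic control. Tumor growth was followed as the group median, and TGI% was calculated from medians versus untreated controls. Significance was tested by nonparametric Kruskal–Wallis multiple comparison, p < 0.05.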

In series [3] the test system is Lewis lung carcinoma cell line. Briefly: Antineoplastic activity against mouse LLC cells xenografted in C57BL/6 mouse assessed as tumor growth inhibition at 30 mg/kg/day, ip administered on day 9 to day 12 of tumor implantation measured on day 11. The class given is functional. To be noted: route intraperitoneal, read-out: TGI. The procedure, abridged: as §1
In series [4] the test system is Lewis lung carcinoma cell line. Briefly: Antineoplastic activity against mouse LLC cells xenografted in C57BL/6 mouse assessed as tumor growth inhibition at 15 mg/kg/day, ip administered on day 9 to day 13 of tumor implantation measured on day 18. The class given is functional. To be noted: route intraperitoneal, read-out: TGI. The essentials: as §1
For series [5], the system named is Lewis lung carcinoma cell line. Nature of the series: Antineoplastic activity against mouse LLC cells xenografted in C57BL/6 mouse assessed as tumor growth inhibition at 15 mg/kg/day, ip administered on day 9 to day 13 of tumor implantation measured on day 11. To be noted: route intraperitoneal, read-out: TGI. The class given is functional. The essentials:
as §1

The test system of series [6] is Lewis lung carcinoma cell line. Nature of the series: Antineoplastic activity against mouse LLC cells xenografted in C57BL/6 mouse assessed as tumor growth inhibition at 15 mg/kg/day, ip administered on day 9 to day 13 of tumor implantation measured on day 16. The following applies: route intraperitoneal, read-out: TGI. The series is classed as functional. The procedure, abridged: as §1

In series [7] the test system is Mus musculus. Nature of the series: Toxicity in C57BL/6 mouse xenografted with mouse LLC cells assessed as body weight loss at 15 mg/kg/day, sc administered on day 9 to day 13 of tumor implantation. The series is classed as organism-based. Also noted: route subcutaneous. To be noted: in vivo. The essentials:
(§2)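 Body weight was tracked in C57BL/6 mice bearing subcutaneously inoculated LLC during therapy given daily from day 9 to day 13. A single 100 mg/kg dose of cyclophosphamide served as the cytostatic control group.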

The test system of series [8] is Mus musculus. Nature of the series: Toxicity in C57BL/6 mouse xenografted with mouse LLC cells at 30 mg/kg/day, ip administered on day 9 to day 12 of tumor implantation. The class given is organism-based. Also noted: route intraperitoneal. To be noted: in vivo. The procedure, abridged: (§3)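 Mouse Lewis lung carcinoma (LLC) cells inoculated sc into mice. Daily dosing from day 9: 15 mg kg⁻¹ day⁻¹ through day 13 or 30 mg kg⁻¹ day⁻¹ through day 12; 25 or 50 mg kg⁻¹ day⁻¹ through day 13. Route is given as ip in tables and text but sc in figure legends. Body weight monitored for loss alongside tumor growth. Single 100 mg/kg cyclophosphamide dose as cytostatic control.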

The nature of series [9]: Octanol-water partition coefficient, log P of the compound in citric buffer at pH 2.5 by spectrophotometric analysis. The class given is physicochemical. The procedure, abridged: (§4)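 Octanol–water partitioning, with log P defined as log(C_octanol/C_water). Compound in the aqueous phase was measured spectrophotometrically, and octanol content was obtained by subtracting the supernatant concentration from the total. Values are the mean of two independent experiments, each run in triplicate.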

Series [10] is described as follows: Ratio of IC50 for compound to ratio of IC50 for DiMIQ for BALB mouse 3T3 cells. The following applies: read-out: Ratio IC50. The series is classed as cell-based.
Series [11] concerns Mus musculus. Briefly: Toxicity in C57BL/6 mouse xenografted with mouse LLC cells assessed as body weight loss at 50 mg/kg/day, sc administered on day 9 to day 13 of tumor implantation. The class given is organism-based. More on the design: route subcutaneous. The following applies: in vivo. The essentials: as §3
In series [12] the test system is Lewis lung carcinoma cell line. Nature of the series: Antineoplastic activity against mouse LLC cells xenografted in C57BL/6 mouse assessed as tumor growth inhibition at 15 mg/kg/day, ip administered on day 9 to day 13 of tumor implantation measured on day 14. The series is classed as functional. The following applies: route intraperitoneal, read-out: TGI. The procedure, abridged: as §1

In series [13] the test system is Lewis lung carcinoma cell line. Briefly: Antineoplastic activity against mouse LLC cells xenografted in C57BL/6 mouse assessed as tumor growth inhibition at 30 mg/kg/day, ip administered on day 9 to day 12 of tumor implantation measured on day 18. The series is classed as functional. The following applies: route intraperitoneal, read-out: TGI. The procedure, abridged: as §1

Series [14] is described as follows: Dissociation constant, pKa of the compound in PBS buffer at 5 uM at pH 2 to 10 by UV-spectrophotometric analysis. The series is classed as physicochemical. The essentials: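 UV spectrophotometric titration at a final compound concentration of 5 μM. At this concentration the absorbance–concentration relationship stayed linear. pKa was read from spectral changes across pH.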

The test system of series [15] is Mus musculus. Briefly: Toxicity in C57BL/6 mouse xenografted with mouse LLC cells assessed as body weight loss at 15 mg/kg/day, ip administered on day 9 to day 13 of tumor implantation. Also noted: route intraperitoneal. The series is classed as organism-based. The following applies: in vivo. The procedure, abridged:
as §2

Series [16] concerns Mus musculus. Briefly: Toxicity in C57BL/6 mouse xenografted with mouse LLC cells assessed as body weight loss at 30 mg/kg/day, ip administered on day 9 to day 12 of tumor implantation. To be noted: in vivo. The class given is organism-based. Also noted: route intraperitoneal. The essentials: as §3
The test system of series [17] is Lewis lung carcinoma cell line. Briefly: Antineoplastic activity against mouse LLC cells xenografted in C57BL/6 mouse assessed as tumor growth inhibition at 30 mg/kg/day, ip administered on day 9 to day 12 of tumor implantation measured on day 16. To be noted: route intraperitoneal, read-out: TGI. The class given is functional. The essentials: as §1
Series [18] concerns Lewis lung carcinoma cell line. Nature of the series: Antineoplastic activity against mouse LLC cells xenografted in C57BL/6 mouse assessed as tumor growth inhibition at 15 mg/kg/day, ip administered on day 9 to day 13 of tumor implantation measured on day 21. The class given is functional. The following applies: route intraperitoneal, read-out: TGI. The procedure, abridged: as §1

Series [19] concerns Lewis lung carcinoma cell line. Briefly: Antineoplastic activity against mouse LLC cells xenografted in C57BL/6 mouse assessed as tumor growth inhibition at 30 mg/kg/day, ip administered on day 9 to day 12 of tumor implantation measured on day 14. The class given is functional. To be noted: route intraperitoneal, read-out: TGI. The essentials: as §1
Another series concerns MCF7. Briefly: Cytotoxicity against human MCF7 cells after 72 hrs by SRB assay. The series is classed as functional, cell-based. To be noted: MCF7, 72 h. The essentials:
(§5)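 IC50 is the compound concentration giving 50% inhibition of cell proliferation. It was determined on normal mouse BALB/3T3 fibroblasts and on human A549, MCF-7 and LoVo cancer lines, with doxorubicin hydrochloride and DiMIQ as reference compounds.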
In general terms: The SRB assay estimates cell density from bound dye.

A short description of series [20]: Octanol-water partition coefficient, log P of the compound in PBS buffer at pH 7.4 by spectrophotometric analysis. The series is classed as physicochemical. The procedure, abridged: as §4
In the next series the test system is A549. Briefly: Cytotoxicity against human A549 cells after 72 hrs by SRB assay. The series is classed as functional, cell-based. The following applies: A549, 72 h. The procedure, abridged: as §5
Series [21] concerns Lewis lung carcinoma cell line. Briefly: Antineoplastic activity against mouse LLC cells xenografted in C57BL/6 mouse assessed as tumor growth inhibition at 30 mg/kg/day, ip administered on day 9 to day 12 of tumor implantation measured on day 21. The series is classed as functional. The following applies: route intraperitoneal, read-out: TGI. The procedure, abridged: as §1

Series [22] has as its system Lewis lung carcinoma cell line. Nature of the series: Antineoplastic activity against mouse LLC cells xenografted in C57BL/6 mouse assessed as tumor growth inhibition at 15 mg/kg/day, ip administered on day 9 to day 13 of tumor implantation measured on day 23. The series is classed as functional. The following applies: route intraperitoneal, read-out: TGI. The procedure, abridged:
as §1

The next series deals with LoVo. Briefly: Cytotoxicity against human LoVo cells after 72 hrs by SRB assay. The class given is functional, cell-based. The procedure, abridged:
as §5

The nature of series [23]: Toxicity in human erythrocytes assessed as hemolysis at 0.3 mM after 30 mins by spectrophotometric analysis. The series is classed as cell-based, Erythrocyte. The following applies: read-out: Activity. The essentials:
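Human erythrocyte suspension under isotonic conditions (pH 7.4, hematocrit 50%). Compound added across a concentration series and incubated 30 min at 37 °C before hemolysis was scored. Mean ± SD of three individual determinations. Statistics by Mann–Whitney U test, p < 0.05.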

Series [24] relates to Mus musculus. Briefly: Toxicity in C57BL/6 mouse xenografted with mouse LLC cells assessed as body weight loss at 30 mg/kg/day, sc administered on day 9 to day 12 of tumor implantation. The series is classed as organism-based. More on the design: route subcutaneous. To be noted: in vivo. The procedure, abridged:
as §3

The subject of series [25] is Mus musculus. Nature of the series: Toxicity in C57BL/6 mouse xenografted with mouse LLC cells at 15 mg/kg/day, ip administered on day 9 to day 13 of tumor implantation. The class given is organism-based. Also noted: route intraperitoneal. To be noted: in vivo. The procedure, abridged:
as §3

Regarding `Cc1c2c3cc(NC(=O)[C@@H](N)Cc4cnc[nH]4)ccc3nc-2n(C)c2ccccc12.Cl`, the solubility result in series [1] is “soluble”. The same compound showed an IC50 in the series on KB of 3460 nM.

With `Cc1c2c3cc(NC(=O)[C@H](N)Cc4cnc[nH]4)ccc3nc-2n(C)c2ccccc12.Cl`, the solubility result in series [1] was “soluble”. In the series on KB, this compound displayed an IC50 of 4850 nM.

For `Cc1c2c3cc(NC(=O)CN)ccc3nc-2n(C)c2ccccc12.Cl.Cl`, the inhibition in vivo at 30 mg/kg/day in [2] worked out at 19.7%; in [3] it was 50.1%; in series [13] it was 14.3%; in [17] it was 55.3%; in series [19], 54.7%; in series [21] it was 13.5%. The inhibition in vivo at 15 mg/kg/day in [4] was found to be 0%; in series [5], 42.4%; in [6], 23.9%; in [12], 47.4%; in series [18], 26.1%; in series [22], 25.8%. Also, the Activity result is “<= 15%” in the series with Mus musculus [7]; “Toxic” in the series with Mus musculus [8]; “<= 15%” with Mus musculus [11]; “<= 15%” in the series with Mus musculus [15]; “<= 15%” with Mus musculus [16]; “<= 15%” in the series on Mus musculus [24]. Moreover, the Activity entry with Mus musculus [25] is reported as “Toxic”. The same compound came in with a logP in series [9] of -1.9. For the same compound, in series [10], the selectivity ratio is 5. For the same compound, the solubility result in series [1] is listed as “soluble”. The compound further showed a pKa at 5 µM in series [14] of 7.2. Besides, the IC50 in the series on MCF7 was 1450 nM; in the series with A549, 1310 nM; in the series with KB, 670 nM; in the series on LoVo, 880 nM. In addition, the logD in series [20] amounted to 0.6. Moreover, the hemolysis at 0.5 h, 300 µM in [23] worked out at 42.5%.

In turn, `Cc1c2ccccc2nc2c1c1cc(NC(=O)[C@@H](N)Cc3cnc[nH]3)ccc1n2C` showed an IC50 in the series on KB of 5960 nM.

With `Cc1c2c3cc(NC(=O)[C@@H]4CCCN4C(=O)[C@@H]4CCCN4)ccc3nc-2n(C)c2ccccc12.Cl.Cl`, in series [10], the selectivity ratio is 5. For the same compound, the solubility result in [1] was “soluble”. Besides, the IC50 in the series on MCF7 was 960 nM; in the series with A549, 540 nM; in the series with KB, 560 nM; with LoVo, 360 nM.

Take `Cc1c2c3cc(NC(=O)[C@H]4CCCN4)ccc3nc-2n(C)c2ccccc12.Cl.Cl`: in series [10], the selectivity ratio worked out at 5. Moreover, in series [1], the solubility result is listed as “soluble”. Moreover, the IC50 with MCF7 was found to be 600 nM; in the series on A549, 320 nM; with KB it was 730 nM; with LoVo, 620 nM.

The values above are taken from ChEMBL document CHEMBL2146434, “Synthesis and biological evaluation of new amino acid and dipeptide derivatives of neocryptolepine as anticancer agents” (J Med Chem, 2012).
